Reference: ChEMBL document CHEMBL1125474, “Comparative molecular field analysis of anticoccidial triazines” (J Med Chem, 1992)

Test system: Eimeria tenella
Assay: Minimum effective concentration for anti-coccidial activity against […] coccidian parasite Eimeria tenella in chicks expressed as mmol/kg of feed
Type: functional
Summary of the method: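 Chicks kept on feed containing test drug, then challenged with *Eimeria tenella* oocysts. Activity is scored as the degree of lesion control in the ceca of treated, challenged birds. The lowest feed concentration that controls lesions is taken as the MEC. Values are usually reproducible within one 2-fold dilution (±0.3 in log(1/MEC)).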

Compound | Log 1/MEC
O=c1cnn(-c2ccc(S(=O)(=O)N3CCOCC3)c(Cl)c2)c(=O)[nH]1 | 1.09
Cc1cc(-n2ncc(=O)[nH]c2=O)cc(Cl)c1S(=O)(=O)N(C)C | 0.76
O=c1cnn(-c2ccc(S(=O)(=O)N3CCCCC3)c(Cl)c2)c(=O)[nH]1 | 0.17
Cc1cc(-n2ncc(=O)[nH]c2=O)cc(C)c1S(=O)(=O)N1CCOCC1 | 1.39
O=c1cnn(-c2cc(Cl)c(S(=O)(=O)N3CCOCC3)c(Cl)c2)c(=O)[nH]1 | 1.13
O=c1cnn(-c2cccc(Cl)c2)c(=O)[nH]1 | 0.25
O=c1cnn(-c2ccc(S(=O)(=O)N3CCC(O)CC3)c(Cl)c2)c(=O)[nH]1 | -0.11
Cc1cc(C)cc(-n2ncc(=O)[nH]c2=O)c1 | 0.86
Cc1cc(Cl)cc(-n2ncc(=O)[nH]c2=O)c1 | 1.2
O=c1cnn(-c2ccc(S(=O)(=O)c3ccc(Cl)cc3)cc2)c(=O)[nH]1 | 1.96
Cc1cc(-n2ncc(=O)[nH]c2=O)cc(Cl)c1Sc1ccc(Cl)cc1 | 3.28
CCc1cc(-n2ncc(=O)[nH]c2=O)cc(C)c1Sc1ccc(Cl)cc1 | 0.79
COc1c(Cl)cc(-n2ncc(=O)[nH]c2=O)cc1Cl | 0.06
O=c1cnn(-c2cc(Cl)c(S(=O)(=O)c3ccc(Cl)cc3)c(Cl)c2)c(=O)[nH]1 | 2.94
Cc1cc(-n2ncc(=O)[nH]c2=O)cc(Cl)c1S(=O)(=O)N1CCSCC1 | 0.53
O=c1cnn(-c2cc(Cl)cc(Cl)c2)c(=O)[nH]1 | 1.81
O=c1cnn(-c2ccccc2)c(=O)[nH]1 | -0.42
O=c1cnn(-c2ccc(Sc3ccc(Cl)cc3)c(Cl)c2)c(=O)[nH]1 | 2.26
O=c1cnn(-c2ccc(S(=O)(=O)c3ccc(Cl)cc3)c(Cl)c2)c(=O)[nH]1 | 2.3
CS(=O)(=O)c1c(Cl)cc(-n2ncc(=O)[nH]c2=O)cc1Cl | 0.13
O=c1cnn(-c2cc(Cl)c(Sc3ccc(Cl)cc3)c(Cl)c2)c(=O)[nH]1 | 3.3
O=c1cnn(-c2ccc(S(=O)(=O)c3ccc(Br)cc3)cc2)c(=O)[nH]1 | 1.71
Cc1cc(-n2ncc(=O)[nH]c2=O)cc(C)c1S(=O)(=O)c1ccc(Cl)cc1 | 2.59

Compound | Log 1/MEC
Cc1cc(-n2ncc(=O)[nH]c2=O)cc(C)c1[S+]([O-])c1ccc(Cl)cc1 (stereo not drawn) | 2.58
Cc1cc(-n2ncc(=O)[nH]c2=O)cc(Cl)c1S(=O)(=O)c1ccc(Cl)cc1 | 1.71
O=c1cnn(-c2ccc(S(=O)(=O)c3ccccc3)cc2)c(=O)[nH]1 | 1.04
O=C(c1ccc(Cl)cc1)c1c(Cl)cc(-n2ncc(=O)[nH]c2=O)cc1Cl | 2.9
CS(=O)(=O)c1ccc(-n2ncc(=O)[nH]c2=O)cc1 | -0.27
O=c1cnn(-c2ccc([N+](=O)[O-])cc2)c(=O)[nH]1 | -0.03
O=c1cnn(-c2ccc(Oc3ccccc3)cc2)c(=O)[nH]1 | -0.25
O=c1cnn(-c2ccc(Oc3ccc(I)cc3)c(Cl)c2)c(=O)[nH]1 | 1.77
CSc1ccc(Oc2ccc(-n3ncc(=O)[nH]c3=O)cc2C)cc1 | 2.23
Cc1cc(-n2ncc(=O)[nH]c2=O)ccc1Oc1ccc(Br)cc1 | 1.7
CSc1ccc(Oc2ccc(-n3ncc(=O)[nH]c3=O)cc2Cl)cc1 | 1.98
CC(=O)c1ccc(Sc2c(C)cc(-n3ncc(=O)[nH]c3=O)cc2Cl)cc1 | 3.19
O=c1cnn(-c2ccc(Cl)c(Cl)c2)c(=O)[nH]1 | 0.63
CC(C)(C)c1ccc(Sc2ccc(-n3ncc(=O)[nH]c3=O)cc2Cl)cc1 | 0.51
O=c1cnn(-c2ccc(Oc3ccc4cc(Br)ccc4c3)c(Cl)c2)c(=O)[nH]1 | 1.77
O=c1cnn(-c2ccc(Sc3ccc4ccccc4c3)c(Cl)c2)c(=O)[nH]1 | 0.48
CSc1ccc(Oc2c(C)cc(-n3ncc(=O)[nH]c3=O)cc2C)cc1 | 2.25
COc1cc(-n2ncc(=O)[nH]c2=O)cc(OC)c1OC | -0.55
CC(=O)c1ccc(Oc2c(C)cc(-n3ncc(=O)[nH]c3=O)cc2Cl)cc1 | 2.27
Cc1cc(-n2ncc(=O)[nH]c2=O)ccc1Oc1ccc(Cl)cc1Cl | 1.69
Cc1cc(-n2ncc(=O)[nH]c2=O)ccc1Oc1ccc(Cl)cc1 | 0.74
O=c1cnn(-c2cccc(C(F)(F)F)c2)c(=O)[nH]1 | 0.93
Cc1cc(-n2ncc(=O)[nH]c2=O)cc(Cl)c1Oc1ccc(Cl)cc1 | 1.98

Compound | Log 1/MEC
CSc1ccc(Oc2c(C)cc(-n3ncc(=O)[nH]c3=O)cc2C)cc1C | 2.27
Cc1cc(-n2ncc(=O)[nH]c2=O)ccc1Oc1ccc(S(C)(=O)=O)cc1 | 1.97
Cc1cc(-n2ncc(=O)[nH]c2=O)cc(Cl)c1Oc1ccc(C(C)O)cc1 (stereo not drawn) | 2.27
CCN(C)S(=O)(=O)c1ccc(Oc2c(C)cc(-n3ncc(=O)[nH]c3=O)cc2Cl)c(Cl)c1 | 2.11
Cc1cc(-n2ncc(=O)[nH]c2=O)cc(Cl)c1Oc1ccc(S(=O)(=O)NC2CC2)cc1Cl | 1.51
O=c1cnn(-c2cc(Cl)c(Cc3ccc(Cl)cc3)c(Cl)c2)c(=O)[nH]1 | 3.18
O=c1cnn(-c2ccc(Oc3ccc(Cl)cc3Cl)c(Cl)c2)c(=O)[nH]1 | 1.71
O=c1cnn(-c2ccc(F)c(C(F)(F)F)c2)c(=O)[nH]1 | 1.26
N#Cc1cccc(-n2ncc(=O)[nH]c2=O)c1 | 0.85
O=c1cnn(-c2ccc(Cc3ccc(Cl)cc3)c(Cl)c2)c(=O)[nH]1 | 1.64
COc1cc(OC)cc(-n2ncc(=O)[nH]c2=O)c1 | -0.3
O=c1cnn(-c2ccc(Br)c(C(F)(F)F)c2)c(=O)[nH]1 | 1.35
O=c1cnn(-c2ccc(C(O)c3ccc(Cl)cc3)c(Cl)c2)c(=O)[nH]1 (stereo not drawn) | 2.26
Cc1cc(-n2ncc(=O)[nH]c2=O)cc(C)c1C(=O)c1ccc(Cl)cc1 | 1.38
Cc1cc(-n2ncc(=O)[nH]c2=O)ccc1C(O)c1ccccc1 (stereo not drawn) | 1.01
C[C@@](C#N)(c1ccc(Cl)cc1)c1c(Cl)cc(-n2ncc(=O)[nH]c2=O)cc1Cl | 2.62
N#C[C@H](c1ccc(Cl)cc1)c1c(Cl)cc(-n2ncc(=O)[nH]c2=O)cc1Cl | 3.61
O=c1cnn(-c2ccc(Cl)c(C(F)(F)F)c2)c(=O)[nH]1 | 1.56
O=C1c2ccccc2CSc2cc(-n3ncc(=O)[nH]c3=O)ccc21 | 1.04
O=c1cnn(-c2cc(I)cc(I)c2)c(=O)[nH]1 | 1.17
N#CC(c1ccc(Cl)cc1)c1c(Cl)cc(-n2ncc(=O)[nH]c2=O)cc1Cl (stereo not drawn) [DICLAZURIL] | 3.61
Cc1cc(-n2ncc(=O)[nH]c2=O)cc(C)c1Sc1ccc(Cl)cc1 [TIAZURIL] | 2.86
